From paper PMC5928873 (Theranostics, 2018)
Read-outs that look alike come from different tables or passages of the source.

Columns and labels:
[1] = tested on: HT-29 colon cancer xenografts; assay: Tumor growth assay, HT-29 xenograft; assay type: in vivo, BALB/c nude mice; settings: dosing from day 7, sacrificed day 28, n = 6
Procedure, shortened: (§1)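 Female BALB/c nude mice, 4–5 weeks old and housed SPF, were implanted s.c. in the right flank with BGC-823 or HT-29 cells. At 100 mm3 tumours, mice were randomised into 7 groups. Arms were PBS, reference agents (80 mg/kg/7d; 5 mg/kg/7d) and test peptides at 5 mg/kg daily or every 4 days. Body weight and tumour volume were tracked; tumours were weighed at sacrifice; n = 6, mean ± SD.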

[2] = tested on: BGC-823 gastric cancer xenografts; assay: Tumor growth assay, BGC-823 xenograft; assay type: in vivo, BALB/c nude mice; settings: dosing from day 7, sacrificed day 28, n = 6
Procedure, shortened: as §1

[3] = in rabbits, estimated; cited from earlier work
[4] = in mice; cited from earlier work
[5] = in humans; cited from earlier work
[6] = in rats; cited from earlier work
[7] = tested on: zebrafish embryo subintestinal vessels (SIVs); assay: Zebrafish angiogenesis model; assay type: in vivo; settings: yolk sac microinjection at 2 dpf, read at 3 dpf, 10 zebrafish per group analysed
Procedure, shortened: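 Transgenic zebrafish received test peptide by yolk-sac microinjection at 2 dpf, 30 embryos per group, with a positive control included. After a further 24 h, 10 embryos per group were randomly chosen. Fluorescent subintestinal vessels were imaged and SIV area was quantified by image analysis (mean ± SD, three to four independent experiments).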

O=P1(N(CCCl)CCCl)NCCCO1 (stereo not drawn) [CTX, Cyclophosphamide]
inhibition rate on HT-29 xenograft ([1]; 80 mg/kg/7d, positive group): 78.02%
inhibition rate on BGC-823 xenografts ([2]; 80 mg/kg/7d, positive group): 65.9%

Albumin
half-life [3]: 5.55 days
half-life [4]: 1.0 days
half-life [5]: 19 days
half-life [6]: 1.9 days

Avastin: recombinant humanized monoclonal IgG1 antibody against VEGF-A
inhibition rate on HT-29 xenograft ([1]; 5 mg/kg/7d): 77.91%
inhibition rate on BGC-823 xenografts ([2]; 5 mg/kg/7d): 79.54%
angiogenesis of SIV plexus in zebrafish embryos (SIV area) [7]: inhibited the angiogenesis of SIV plexus
